Test results: ChEMBL document CHEMBL1150667, “New cytotoxic constituents from the Formosan soft corals Clavularia viridis and Clavularia violacea” (2002)
Values after ≈ are worked out from the molar mass of the structure shown.

Assays:
Assay type in all cases: functional
A549 = assay: Cytotoxicity against human A549 cells; details: for EC50: Homo sapiens, A549, read-out: ED50 (the source's name)
Procedure, shortened: (§1)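 Human lung adenocarcinoma (A549) and colon adenocarcinoma (HT-29) lines obtained from ATCC. Cytotoxicity assayed in cell culture following a previously published standard procedure.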

HT-29 = assay: Cytotoxicity against human HT-29 cells; details: read-out: ED50 (the source's name); procedure, shortened: as §1
P388 = assay: Cytotoxicity against mouse P388 cells; details: for EC50: Mus musculus, P388, read-out: ED50 (the source's name)
Procedure, shortened: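 Mouse lymphocytic leukemia P-388 cells obtained from an academic laboratory (University of Illinois at Chicago). Cytotoxicity assayed in cell culture following a previously published standard procedure.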

## C=C1C(=O)O[C@H]2/C=C(\C)C[C@H](OC(C)=O)/C=C(\C)C[C@H](OC(C)=O)/C=C(\C)CC[C@H]12 [CLAVIOLIDE]
A549
  EC50: 4.91 µg/mL (≈ 11.8 µM)
HT-29
  EC50: 0.84 µg/mL (≈ 2.02 µM)
P388
  EC50: 0.38 µg/mL (≈ 0.912 µM)

## CCCCC/C=C\C[C@]1(OC(C)=O)C=CC(=O)/C1=C/C=C/CCCC(=O)OC [CLAVIRIDENONE E]
A549
  EC50: 0.41 µg/mL (≈ 1.06 µM)
HT-29
  EC50: 1.02 µg/mL (≈ 2.63 µM)
P388
  EC50: 0.11 µg/mL (≈ 0.283 µM)

## CC(C)[C@@H](C)CC[C@@H](C)[C@H]1CC[C@H]2[C@@H]3C[C@@H](O)C4=CC=CC(=O)[C@]4(C)[C@H]3[C@H](O)C[C@]12C [STOLONIFERONE E]
A549
  ED50: 3.2 ×10⁻⁴ ug/ml
HT-29
  EC50: 0.0091 µg/mL (≈ 0.0212 µM)
P388
  ED50: 1.2 ×10⁻⁴ ug/ml

## CC(C)[C@@H](C)CC[C@@H](C)[C@H]1CC[C@H]2[C@@H]3C[C@@H](O)[C@@]4(O)C=C[C@@H](O)C(=O)[C@]4(C)[C@H]3[C@H](O)C[C@]12C [STOLONIFERONE F]
A549
  EC50: 3.69 µg/mL (≈ 7.98 µM)
HT-29
  EC50: 6.46 µg/mL (≈ 14 µM)
P388
  EC50: 2.36 µg/mL (≈ 5.1 µM)

## C=C(CC[C@@H](C)[C@H]1CC[C@H]2[C@@H]3C[C@@H](O)[C@@]4(O)C=C[C@@H](O)C(=O)[C@]4(C)[C@H]3[C@H](O)C[C@]12C)C(C)C [STOLONIFERONE G]
A549
  EC50: 3.58 µg/mL (≈ 7.77 µM)
HT-29
  EC50: 5.86 µg/mL (≈ 12.7 µM)
P388
  EC50: 2.12 µg/mL (≈ 4.6 µM)
